Measured values: ChEMBL document CHEMBL4346737, “Synthesis and evaluation of tetrahydropyrazolopyridine inhibitors of anion exchange protein SLC26A4 (pendrin)” (Bioorg Med Chem Lett, 2019)

Assays:
Pendrin [1] = target: T1, Pendrin (Mus musculus, UniProt Q9R155); test: Inhibition of mouse PDS stably expressed in FRT cells coexpressing EYFP-H148Q/I152L/F46L assessed as reduction in I-/Cl- exchange incubated for 10 mins by fluorescence based assay; type: cell-based
T1 sequence (Q9R155 whole entry): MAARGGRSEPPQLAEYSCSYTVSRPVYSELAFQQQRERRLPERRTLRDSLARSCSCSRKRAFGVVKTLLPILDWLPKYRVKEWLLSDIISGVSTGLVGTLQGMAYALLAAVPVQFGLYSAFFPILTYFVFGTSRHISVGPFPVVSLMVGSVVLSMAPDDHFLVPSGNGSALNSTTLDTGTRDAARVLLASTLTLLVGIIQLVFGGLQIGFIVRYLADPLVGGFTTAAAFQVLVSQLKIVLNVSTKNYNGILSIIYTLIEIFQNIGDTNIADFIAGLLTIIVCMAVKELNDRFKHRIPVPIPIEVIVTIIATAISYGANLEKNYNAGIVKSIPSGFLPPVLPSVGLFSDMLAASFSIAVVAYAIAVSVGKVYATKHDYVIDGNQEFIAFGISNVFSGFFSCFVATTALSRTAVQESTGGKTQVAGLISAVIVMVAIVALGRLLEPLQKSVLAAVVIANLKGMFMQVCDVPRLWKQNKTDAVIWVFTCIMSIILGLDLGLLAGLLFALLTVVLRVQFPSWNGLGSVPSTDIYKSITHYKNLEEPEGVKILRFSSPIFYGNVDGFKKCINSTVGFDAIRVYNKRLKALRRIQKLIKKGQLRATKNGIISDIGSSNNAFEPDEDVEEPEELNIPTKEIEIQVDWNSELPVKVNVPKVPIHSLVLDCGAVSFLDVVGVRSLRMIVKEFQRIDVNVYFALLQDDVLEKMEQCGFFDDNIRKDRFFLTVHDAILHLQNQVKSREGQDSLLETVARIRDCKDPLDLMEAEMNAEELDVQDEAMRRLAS
How it was run: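 Fischer rat thyroid cells stably co-expressing murine pendrin and the halide-sensing YFP variant were used for Cl–/I– exchange. An I–-containing solution was added to the cells, and exchange was followed as the rate of fluorescence decrease. Inhibition was read as a slower decline in fluorescence.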

Pendrin [2] = target: T2, Pendrin (Homo sapiens, UniProt O43511); test: Inhibition of human PDS stably expressed in FRT cells coexpressing EYFP-H148Q/I152L/F46L assessed as reduction in I-/Cl- exchange incubated for 10 mins by fluorescence based assay; type: cell-based
T2 sequence (O43511 whole entry): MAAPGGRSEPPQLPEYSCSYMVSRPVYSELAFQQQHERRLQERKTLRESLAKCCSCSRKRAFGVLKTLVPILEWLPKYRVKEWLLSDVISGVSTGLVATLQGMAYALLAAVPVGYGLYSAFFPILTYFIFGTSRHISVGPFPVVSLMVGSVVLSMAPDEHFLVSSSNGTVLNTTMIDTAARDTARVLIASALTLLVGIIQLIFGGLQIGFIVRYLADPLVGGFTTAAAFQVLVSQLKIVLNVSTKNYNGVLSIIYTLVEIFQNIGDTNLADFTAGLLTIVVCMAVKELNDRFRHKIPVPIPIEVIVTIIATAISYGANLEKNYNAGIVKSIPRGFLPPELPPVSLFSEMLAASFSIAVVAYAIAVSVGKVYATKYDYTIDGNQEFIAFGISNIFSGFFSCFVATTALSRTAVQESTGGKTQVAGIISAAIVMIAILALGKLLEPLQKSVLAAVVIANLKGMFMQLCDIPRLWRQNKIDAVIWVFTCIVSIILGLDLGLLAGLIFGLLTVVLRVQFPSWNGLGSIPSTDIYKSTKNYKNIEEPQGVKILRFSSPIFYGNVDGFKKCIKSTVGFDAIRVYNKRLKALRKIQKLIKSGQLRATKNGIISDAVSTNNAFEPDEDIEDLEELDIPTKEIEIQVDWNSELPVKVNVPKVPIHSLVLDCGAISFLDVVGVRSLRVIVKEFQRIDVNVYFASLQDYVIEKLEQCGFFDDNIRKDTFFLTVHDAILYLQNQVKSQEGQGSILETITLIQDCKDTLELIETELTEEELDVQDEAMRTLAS

Row | SMILES | IC50 (Pendrin [1]) [µM] | IC50 (Pendrin [2]) [µM]
1 | Cn1nc(COc2cc(F)c(F)c(F)c2)c2c1CCN(C(=O)Nc1ccc(Cl)cc1)C2 | 3.3 | 
2 | Cn1nc(COc2cc(F)cc(F)c2)c2c1CCN(S(=O)(=O)c1ccc(C(F)(F)F)cc1)C2 | > 10 | 
3 | CCN(CC)S(=O)(=O)N1CCc2c(c(COc3cc(F)cc(F)c3)nn2C)C1 | > 10 | 
4 | CCOC(=O)c1nn(C)c2c1CN(C(=O)Nc1ccc(Cl)cc1)CC2 | > 10 | 
5 | Cn1nc(COc2ccc(F)c(F)c2)c2c1CCN(C(=O)Nc1ccc(Cl)cc1)C2 | 4.6 | 
6 | Cn1nc(COc2cccc(F)c2)c2c1CCN(C(=O)Nc1ccc(Cl)cc1)C2 |  | 7
7 | Cn1nc(COc2cc(F)cc(F)c2)c2c1CCN(S(=O)(=O)c1ccc(Cl)cc1)C2 | > 10 | 
8 | Cn1nc(C(=O)O)c2c1CCN(C(=O)Nc1ccc(Cl)cc1)C2 | > 10 | 

The next lines start with the values.

Row | IC50 (Pendrin [1]) [µM] | IC50 (Pendrin [2]) [µM] | SMILES
9 | > 10 |  | Cn1nc(COc2cc(F)cc(F)c2)c2c1CCN(S(C)(=O)=O)C2
10 | 3.1 |  | Cn1nc(COc2cc(F)cc(F)c2)c2c1CCN(C(=O)Nc1ccc(Cl)cc1)C2
11 | > 10 |  | Cn1nc(COc2cc(F)cc(F)c2)c2c1CCN(C(=S)Nc1ccc(Cl)cc1)C2
12 | 3.3 |  | Cn1nc(COc2cc(F)cc(F)c2)c2c1CCN(C(=O)Nc1ccc(Br)cc1)C2
13 | > 10 |  | Cn1nc(COc2cc(F)cc(F)c2)c2c1CCN(C(=S)NC1CCCCC1)C2
14 | > 10 |  | Cn1nc(COc2cc(F)cc(F)c2)c2c1CCN(C(=O)NC(=O)c1ccccc1)C2
15 | > 10 |  | CC(C)NC(=O)N1CCc2c(c(COc3cc(F)cc(F)c3)nn2C)C1
16 | > 10 |  | CN(C)c1ccc(NC(=S)N2CCc3c(c(COc4cc(F)cc(F)c4)nn3C)C2)cc1
17 | > 10 |  | Cn1nc(COc2cc(F)cc(F)c2)c2c1CCN(C(=O)NC1CCCCC1)C2
